Measured values from article PMC3147223 (Journal of biomedical materials research. Part A, 2009).
Where no end group is shown, it is not given here.

Columns and labels:
platelets = assay: Competitive platelet-EC static adhesion assay: platelet adhesion; format: cell-based, human; details: washed suspension of 190 EC/μl and 50,000 platelet/μl, 30 min, 37°C, n=3, FN=1
Outline: (§1)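 Passage-7 ECs were detached (Cellstripper, 30 min) and mixed in 1% BSA with washed platelets (citrated donor blood; PRP pelleted, EDTA-PBS wash), plus 2 mM CaCl2 and 1 mM MgCl2 final. Surfaces (FSP adsorbed 24 h on fluorosilane monolayers, or FN-coated glass) were pre-blocked with 2% BSA for 30 min. Samples were PFA-fixed and stained with FITC anti-CD41a, phalloidin and DAPI. 14–33 epifluorescent fields/surface were analysed; two-sample t-test.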

Human pulmonary ECs = assay: Competitive platelet-EC static adhesion assay: EC adhesion; format: cell-based; details: washed suspension of 190 EC/μl and 50,000 platelet/μl, 30 min, 37°C, n=3, FN=1
Outline: as §1

Substance | Platelet surface coverage normalized to FN, platelet-EC suspension (platelets) | EC adhesion (EC population) normalized to FN (Human pulmonary ECs)
GSSSRGD [RGD FSP] | 1.99 | 0.99
GSSS-*CRRETAWAC* (disulfide) [cRRE FSP] | – | 0.93
cyclic(RGDfE)-SSSK (head to tail) [cRGD FSP] | 2.66 | 1.05
